Laboratory results: ChEMBL document CHEMBL1926645, “Synthesis and biological evaluation of (4H-1,2,4-triazol-4-yl)isoquinoline derivatives as selective glycine transporter 1 inhibitors” (Bioorg Med Chem, 2012)
In brackets after ≈: the same amount, converted by molar mass.

Assays:
[1] = biological target: T1, Sodium- and chloride-dependent glycine transporter 1 (Rattus norvegicus, UniProt P28572); experiment: Displacement of [3H]glycine from rat GlyT1 expressed in rat C6 cells after 30 mins by scintillation counting; type: cell-based
T1 sequence (P28572 whole entry): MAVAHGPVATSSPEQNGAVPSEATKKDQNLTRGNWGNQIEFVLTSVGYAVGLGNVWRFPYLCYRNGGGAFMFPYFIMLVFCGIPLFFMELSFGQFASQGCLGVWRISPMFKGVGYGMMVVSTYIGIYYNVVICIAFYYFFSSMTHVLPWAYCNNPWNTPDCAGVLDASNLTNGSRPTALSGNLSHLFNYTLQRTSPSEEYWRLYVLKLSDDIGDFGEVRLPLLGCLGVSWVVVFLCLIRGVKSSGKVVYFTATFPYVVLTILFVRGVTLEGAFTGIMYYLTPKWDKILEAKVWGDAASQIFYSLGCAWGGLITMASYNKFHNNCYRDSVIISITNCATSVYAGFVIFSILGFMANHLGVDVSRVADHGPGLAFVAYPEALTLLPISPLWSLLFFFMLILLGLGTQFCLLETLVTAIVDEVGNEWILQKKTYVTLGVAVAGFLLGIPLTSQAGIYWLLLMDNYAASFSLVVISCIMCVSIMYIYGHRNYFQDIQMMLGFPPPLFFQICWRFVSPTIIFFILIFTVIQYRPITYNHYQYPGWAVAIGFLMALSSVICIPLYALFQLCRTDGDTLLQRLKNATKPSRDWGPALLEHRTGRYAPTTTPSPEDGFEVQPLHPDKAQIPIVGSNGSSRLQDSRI
Procedure, shortened: (§1)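 Rat GlyT1-expressing C6 cells grown in D-MEM/10% FCS, 37 °C, 5% CO2, plated 2 days ahead. Cells washed, then preincubated 30 min with compound in HEPES buffer pH 7.4 (NaCl, KCl, MgCl2, CaCl2, glucose, L-alanine). Uptake started with [3H]glycine, 10 min at 37 °C. Nonspecific uptake defined with 3 mmol/L sarcosine. Cells washed with ice-cold PBS, lysed in 0.1 mol/L NaOH, scintillation counted; mean ± SEM of three independent experiments.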

[2] = biological target: T2, Sodium- and chloride-dependent glycine transporter 1 (Rattus norvegicus) (UniProt P28572); experiment: Displacement of [3H]glycine from rat GlyT1 expressed in rat C6 cells at 10 uM after 30 mins by scintillation counting; type: cell-based; procedure, shortened: as §1
T2 sequence (whole entry): T1 sequence (P28572 whole entry)

[3] = Aqueous solubility of the compound at pH 1.2; type: physicochemical
Procedure, shortened: (§2)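 Compound suspension held at 25 °C for 20 h; precipitate removed by filtration and dissolved concentration in filtrate measured by HPLC.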

[4] = Aqueous solubility of the compound at pH 6.8; type: physicochemical; procedure, shortened: as §2
[5] = species on record: Rattus norvegicus; experiment: Selectivity ratio of IC50 for rat GlyT2 to IC50 for rat GlyT1
[6] = biological target: T3, Sodium- and chloride-dependent glycine transporter 2 (Rattus norvegicus, UniProt P58295); experiment: Displacement of [3H]glycine from Wistar rat brain GlyT2 after 10 mins by scintillation counting
T3 sequence (P58295 whole entry): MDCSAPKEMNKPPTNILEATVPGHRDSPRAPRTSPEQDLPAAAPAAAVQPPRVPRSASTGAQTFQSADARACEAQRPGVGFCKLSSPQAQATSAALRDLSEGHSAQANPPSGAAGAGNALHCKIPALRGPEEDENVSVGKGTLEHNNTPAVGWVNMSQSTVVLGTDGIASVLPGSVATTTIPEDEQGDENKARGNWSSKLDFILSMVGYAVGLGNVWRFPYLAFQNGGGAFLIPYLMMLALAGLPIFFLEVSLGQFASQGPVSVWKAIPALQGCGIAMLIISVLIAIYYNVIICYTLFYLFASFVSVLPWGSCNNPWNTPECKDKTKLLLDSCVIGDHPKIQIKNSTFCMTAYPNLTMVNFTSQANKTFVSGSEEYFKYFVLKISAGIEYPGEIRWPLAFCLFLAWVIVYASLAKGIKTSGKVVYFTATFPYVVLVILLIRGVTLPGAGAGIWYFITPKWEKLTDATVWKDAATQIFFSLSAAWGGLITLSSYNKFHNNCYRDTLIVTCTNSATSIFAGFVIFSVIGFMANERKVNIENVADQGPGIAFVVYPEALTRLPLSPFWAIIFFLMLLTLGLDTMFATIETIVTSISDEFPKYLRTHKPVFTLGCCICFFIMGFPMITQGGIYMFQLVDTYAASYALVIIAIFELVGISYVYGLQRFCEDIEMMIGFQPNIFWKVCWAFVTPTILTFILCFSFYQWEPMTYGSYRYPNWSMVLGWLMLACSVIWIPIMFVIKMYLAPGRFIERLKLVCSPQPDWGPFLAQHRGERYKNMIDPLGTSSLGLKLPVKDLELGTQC
Procedure, shortened: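 Primary brainstem cells from Wistar rat fetuses (E17) were papain-dispersed, plated on poly-L-lysine, and cultured 14–21 days. The assay buffer, pH 7.4, contained 3 mmol/L sarcosine; wells were preincubated 10 min at 37 °C. Compound was added with ~0.3 µM [3H]glycine for 10 min at 37 °C, followed by four ice-cold washes, NaOH lysis and scintillation counting. Specific uptake was defined with 3 mmol/L glycine; mean ± SEM of three independent experiments.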

[7] = test system: Mus musculus; experiment: Antipsychotic activity in ICR mouse assessed as inhibition of (+)-HA966-induced hyperlocomotion at 10 mg/kg, ip administered 20 mins prior (+)-HA966] challenge measured every 90 mins; type: functional; conditions: route intraperitoneal
Procedure, shortened: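 Mice, 16 per group, pretreated with reserpine 10 mg/kg ip 19 h and α-methyl-para-tyrosine methyl ester 250 mg/kg ip 30 min before bilateral intracerebroventricular (+)-HA966 80 µg/mouse; ACSF+vehicle controls. Locomotor activity integrated over 90 min immediately after (+)-HA966. Percent inhibition = 100 × [(HA966+vehicle − ACSF+vehicle) − (HA966+compound − ACSF+vehicle)] / (HA966+vehicle − ACSF+vehicle).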

SMILES	IC50 [1]	solubility [3]	solubility [4]	other results
CCc1nnc(-c2ccc(-c3ccccc3)cc2)n1Cc1ccncc1	> 10 µM	–	–	inhibition [2]: 15%
CCc1nnc(-c2ccc(-c3ccccc3)cc2)n1-c1ccccc1F	–	96 µM (≈ 33 µg/mL)	< 1 µM	Ratio IC50 [5]: 1
CCc1nnc(-c2ccc(-c3ccccc3)cc2)n1-c1nccc2ccccc12	1.4 µM	–	–	–
CCc1nnc(-c2ccc(-c3ccccc3)cc2)n1-c1cccc2nc[nH]c12	7.5 µM	–	–	–
CCc1nnc(-c2ccc(-c3ccccc3)cc2)n1-c1cccc2cc[nH]c12	22 µM	–	–	–
CCc1nnc(-c2ccc(-c3ccccc3)cc2)n1-c1cncc2ccccc12	3.7 µM	–	–	–
CCc1nnc(-c2ccc(-c3ccccc3)cc2)n1-c1cccc2c[n+]([O-])ccc12	> 10 µM	–	–	inhibition [2]: 28%
CCc1nnc(-c2ccc(-c3ccccc3)cc2)n1-c1cccc2cn[nH]c12	5.6 µM	–	–	–
CCc1nnc(-c2ccc(-c3ccccc3)cc2)n1-c1ccnc2ccccc12	1.7 µM	–	–	–
CCc1nnc(-c2ccc(-c3ccccc3)cc2)n1-c1cccc2cnccc12	–	> 100 µM	5 µM (≈ 1.88 µg/mL)	–
CCc1nnc(-c2ccc(-c3ccccc3)cc2)n1C(C)c1ccncc1 (stereo unspecified)	> 10 µM	–	–	inhibition [2]: 36%
CCc1nnc(-c2ccc(-c3ccccc3)cc2)n1-c1cccc2c(=O)[nH]ccc12	> 10 µM	–	–	inhibition [2]: 16%
CCc1nnc(-c2ccc(-c3ccccc3)cc2)n1-c1cccc2[nH]ncc12	2.8 µM	–	–	–
CCc1nnc(-c2ccc(-c3ccccc3)cc2)n1-c1cccc2cccnc12	0.3 µM	> 100 µM	23 µM (≈ 8.66 µg/mL)	IC50 [6]: 0.38 µM; Ratio IC50 [5]: 1.3
CCc1nnc(-c2ccc(-c3ccccc3)cc2)n1-c1cccc2ccn(C)c12	3 µM	–	–	–
CCc1nnc(-c2ccc(-c3ccccc3)cc2)n1-c1cccc2ccncc12	0.8 µM	> 100 µM	11 µM (≈ 4.14 µg/mL)	IC50 [6]: 4.2 µM; Ratio IC50 [5]: 5.3
CC(C)c1nnc(-c2ccc(-c3ccccc3)cc2)n1-c1ccccc1F	–	5 µM (≈ 1.79 µg/mL)	< 1 µM	inhibition in vivo at 10 mg/kg [7]: 70%
CCc1nnc(-c2ccc(-c3ccccc3)cc2)n1-c1cccc2c1CCNC2	> 10 µM	–	–	inhibition [2]: 25%
CCc1nnc(-c2ccc(-c3ccccc3)cc2)n1-c1cccc2ncccc12	0.82 µM	> 100 µM	9 µM (≈ 3.39 µg/mL)	IC50 [6]: 2.7 µM; Ratio IC50 [5]: 3.3
